Source: PubChem (several laboratories)
E coli WT exp: E. coli BW25113 growth inhibition, expanded screen | OD600 absorbance | growth inhibition, % at 100 µM | 98,000 compounds, 0.15% hits;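 active means growth inhibition above about 50% at one test dose, limit read from the data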;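 further: growth measured after 20 h incubation at 37 °C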
CYP2C19 activ: cytochrome P450 2C19 (human) activation; activation factor at 5 µM; recombinant CYP2C19, luciferin-H EGE luminescence; hits give high values; 0 = fully inhibited enzyme, 1 = untreated enzyme; P33261; AID 1025; 96,000 tested, under 10 active;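 active means activation factor of at least 2 at 5 µM in the primary screen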;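 further: 0 = wells with 2.5 mM tranylcypromine and 1 = vehicle-only wells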
CYP2C19 inh: inhibitors of human CYP2C19 | inhibition, % at 5 µM | 96,000 compounds, 21% hits | CYP2C19 Supersomes, luciferin-H EGE luminescence, 30 min;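 active means CYP2C19 inhibition above a set limit at 5 µM in the primary screen, cut at about 50% in these data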;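 further: plate controls were negative control wells for no effect and 2.5 mM tranylcypromine positive control for full effect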
CYP2C9 inh: human CYP2C9 inhibition. P11712. CYP2C9 Supersomes, luciferin-H conversion, luminescence. inhibition, % at 5 µM. 96,000 compounds, 20% hits;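 active means blocking of liver enzyme CYP2C9 beyond about 50% at 5 µM, limit read from the data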
Target sequence (P11712 whole entry, looked up): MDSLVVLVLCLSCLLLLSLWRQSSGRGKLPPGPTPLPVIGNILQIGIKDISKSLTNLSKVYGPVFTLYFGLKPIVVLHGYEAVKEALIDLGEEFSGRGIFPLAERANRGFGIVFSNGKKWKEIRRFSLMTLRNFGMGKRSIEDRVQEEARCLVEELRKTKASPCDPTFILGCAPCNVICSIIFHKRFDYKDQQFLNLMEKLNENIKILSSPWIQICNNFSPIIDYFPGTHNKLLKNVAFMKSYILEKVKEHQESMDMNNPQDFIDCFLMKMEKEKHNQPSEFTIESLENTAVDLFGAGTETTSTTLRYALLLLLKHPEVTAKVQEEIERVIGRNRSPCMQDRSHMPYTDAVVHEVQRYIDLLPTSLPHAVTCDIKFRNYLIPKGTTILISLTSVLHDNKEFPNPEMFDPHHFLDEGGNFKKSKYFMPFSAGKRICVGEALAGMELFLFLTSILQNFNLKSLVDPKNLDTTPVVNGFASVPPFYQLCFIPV
CYP2C9 act: increases human cytochrome P450 2C9 activity. P11712. recombinant CYP2C9, luciferin-H conversion, luminescence; hits give high values; factor 1 = untreated enzyme, 0 = blocked. activation factor at 5 µM. 96,000 compounds, 1.4% hits. AID 1024;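 active means activation factor of 2 or more for CYP2C9 at a 5 µM dose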;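 further: 0 = sulfaphenazole-blocked wells and 1 = vehicle-only wells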
Ecoli tolC: growth inhibitors of E. coli BW25113 tolC mutant; AID 573; 65,000 compounds, 2.2% hits; growth inhibition, % at 10 µM (by protocol); OD615;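 active means growth inhibition at or above a cutoff equal to the mean over every tested compound plus 3 SD, cut at about 60% in these data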;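 further: growth measured after 20 h incubation at 37 °C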
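Test system: tolC-deleted E. coli BW25113; medium: LB with kanamycin 50 µg/mL; compound: single-point testing at 10 µM; incubation: 20 h compound exposure of bacteria at 37 °C; signal: OD at 615 nm; evaluation: growth inhibition in percent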
The depositor's hits bear a star. A selection: hits, their analogues and other compounds. The true share with any hit is near 29%.

Screening COc1ccc(NC(=O)CN2CCN(C(=O)c3ccco3)CC2)c(OC)c1 returned E coli WT exp -4, CYP2C19 activ 0.9, CYP2C19 inh 9, CYP2C9 inh 13 and CYP2C9 act 0.9.
`Cn1c(=O)c2c(ncn2CC(=O)Nc2ccccc2Sc2ccccc2)n(C)c1=O` gave E coli WT exp -1, CYP2C19 activ 1, CYP2C19 inh 2, CYP2C9 inh 4, CYP2C9 act 1 and Ecoli tolC 8.
CCN1CCN(S(=O)(=O)c2ccc3ccccc3c2)CC1 was read as E coli WT exp 7, CYP2C19 activ 0.3, CYP2C19 inh 71*, CYP2C9 inh -102 and CYP2C9 act 2*.
`COc1ccc(CNC(=O)COC(=O)c2c(-c3c(F)cccc3Cl)noc2C)cc1OC` gave E coli WT exp 0, CYP2C19 activ 0, CYP2C19 inh 97*, CYP2C9 inh 56* and CYP2C9 act 0.4.
For CCOc1ccccc1NS(=O)(=O)c1cccs1 the results were E coli WT exp 5, CYP2C19 activ 0.2, CYP2C19 inh 78*, CYP2C9 inh -161, CYP2C9 act 2.6* and Ecoli tolC -9.
For Cc1ccc2c(c1)nnn2C1CCN(CC(=O)NCCc2ccccc2)CC1 the results were E coli WT exp 34, CYP2C19 activ 0.5, CYP2C19 inh 52*, CYP2C9 inh 35, CYP2C9 act 0.6 and Ecoli tolC 12.
CCCC(=O)c1cc(-c2nc3ccccc3n2C)n(C)c1 was read as E coli WT exp 5, CYP2C19 activ 0.8, CYP2C19 inh 19, CYP2C9 inh 27, CYP2C9 act 0.7 and Ecoli tolC 3.
CCOc1ccccc1NC(=O)c1ccccc1NS(C)(=O)=O was read as E coli WT exp 4, CYP2C19 activ 0.9, CYP2C19 inh 9, CYP2C9 inh 96*, CYP2C9 act 0 and Ecoli tolC 13.
`CCC(C)[C@H](N)c1nnc(SCC(=O)Nc2cccc(Cl)c2)o1` (stereo partly specified) gave E coli WT exp 8, CYP2C19 activ 0, CYP2C19 inh 97*, CYP2C9 inh 50*, CYP2C9 act 0.5 and Ecoli tolC -13.
`Cc1cccc2cc3c(NC(=O)C(C)C)nn(C)c3nc12` gave E coli WT exp -4, CYP2C19 activ 0.9, CYP2C19 inh 8, CYP2C9 inh 2, CYP2C9 act 1 and Ecoli tolC -17.
COC(=O)C1=CNC=C(C(=O)OC)C1c1ccc(C(=O)OC)cc1 was read as E coli WT exp -5, CYP2C19 activ 0, CYP2C19 inh 99*, CYP2C9 inh 95*, CYP2C9 act 0 and Ecoli tolC 12.
COCCN1C(=O)c2oc3cc(C)c(C)cc3c(=O)c2C1c1ccc(O)cc1 (stereo unspecified) was read as Ecoli tolC -1.
Screening CCS(=O)(=O)N1CCN(c2ccc([N+](=O)[O-])c(NC(C)c3ccccc3)c2)CC1 (stereo unspecified) returned E coli WT exp -13, CYP2C19 activ 0.5, CYP2C19 inh 51*, CYP2C9 inh 66* and CYP2C9 act 0.3.
`CCc1ccc(C(=O)Nc2cc3c(cc2Cl)OCCCO3)cc1` gave E coli WT exp -10, CYP2C19 activ 0.9, CYP2C19 inh 7, CYP2C9 inh -117 and CYP2C9 act 2.2*.
O=C(CCSc1nnc2scc(-c3ccccc3)n12)NCc1ccc2c(c1)OCO2 was read as E coli WT exp 3, CYP2C19 activ 0.6, CYP2C19 inh 38, CYP2C9 inh 46, CYP2C9 act 0.5 and Ecoli tolC 31.
`O=c1c2c(nc3c(-c4cccc5ccccc45)c[nH]n13)CCC2` gave E coli WT exp -2, CYP2C19 activ 0.9, CYP2C19 inh 7, CYP2C9 inh 69*, CYP2C9 act 0.3 and Ecoli tolC 65*.
`CC(C)(C)c1ccc(S(=O)(=O)CCc2ccccn2)cc1` gave E coli WT exp -3, CYP2C19 activ 0.3, CYP2C19 inh 68*, CYP2C9 inh 20 and CYP2C9 act 0.8.
CCC(=O)Nc1ccccc1C(=O)OCC(=O)c1ccccc1 was read as E coli WT exp -4, CYP2C19 activ 0.3, CYP2C19 inh 73*, CYP2C9 inh 91* and CYP2C9 act 0.1.
For CCOC(=O)C1C(=O)OC2(CCOC(C)(C)C2)C1C(=O)OCC (stereo unspecified) the results were E coli WT exp 7, CYP2C19 activ 0.8, CYP2C19 inh 18, CYP2C9 inh -17, CYP2C9 act 1.2 and Ecoli tolC -7.
For CC(C)(C)OC(=O)N1CCC(c2cc(=O)n3[nH]cc(C(=O)NC4CCCC4)c3n2)CC1 the results were E coli WT exp 5, CYP2C19 activ 0.6, CYP2C19 inh 39, CYP2C9 inh 95* and CYP2C9 act 0.
Screening CC(C)(C)OC(=O)NCCc1nnc(SCc2ccccc2Cl)o1 returned E coli WT exp 4, CYP2C19 activ 0.2, CYP2C19 inh 82*, CYP2C9 inh 77*, CYP2C9 act 0.2 and Ecoli tolC 33.
COc1cccc(C(=O)NC(Cc2ccccc2)c2ccc3c(c2)OCCCO3)c1 (stereo unspecified) was read as E coli WT exp 2, CYP2C19 activ 0.5, CYP2C19 inh 46, CYP2C9 inh 75* and CYP2C9 act 0.2.
CC1(C)Cc2c(sc3nc(SCC(=O)N4CCOCC4)nc(N)c23)CO1 was read as E coli WT exp 3, CYP2C19 activ 1, CYP2C19 inh 3, CYP2C9 inh -6, CYP2C9 act 1.1 and Ecoli tolC -3.
Cc1ccccc1-n1nnnc1SCc1ncc(-c2ccccc2)o1 was read as E coli WT exp -14, CYP2C19 activ 0.7, CYP2C19 inh 31, CYP2C9 inh 82*, CYP2C9 act 0.2 and Ecoli tolC 58.
For CCOc1ccc(CC(=O)NNC(=S)Nc2ccccc2)cc1Br the results were E coli WT exp -7, CYP2C19 activ 0.5, CYP2C19 inh 53*, CYP2C9 inh 72* and CYP2C9 act 0.3.
For COC(=O)c1cc(NC(=O)CN2C(=O)CSC2=O)ccc1Cl the results were E coli WT exp 3, CYP2C19 activ 0.6, CYP2C19 inh 38, CYP2C9 inh 69*, CYP2C9 act 0.3 and Ecoli tolC -5.
Screening O=C(Nc1nccs1)c1ccc(Cl)c(S(=O)(=O)N2CCOCC2)c1 returned E coli WT exp -4, CYP2C19 activ 0.8, CYP2C19 inh 18, CYP2C9 inh 25, CYP2C9 act 0.7 and Ecoli tolC 11.
